Screening data (PubChem BioAssay)
Calpain2 inh – blocks pig calpain II enzyme activity; inhibition, % at 16 µM; 0.37% of 220,000 active; AID 1236; purified calpain II, fluorogenic peptide substrate, 30 min;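 active means inhibition above about 50%, limit read from the data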
TbHK1 inh – T. brucei hexokinase 1 inhibition. recombinant TbHK1, G6PDH-coupled NADH A340. inhibition, % at 10 µM. 0.11% of 220,000 active;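 active means inhibition of 50% or more in the single-dose primary screen; inactive means inhibition below 50%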
NPY-Y2 PAM-ag – potentiators or agonists of human neuropeptide Y receptor Y2. cells expressing NPY-Y2, potentiator/agonist read-out. activation, % at 3.6 µM. 0.45% of 220,000 active. AID 1359; in the data active means activation above about 27%;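 further: cells stimulated with NPY near EC25 plus isoproterenol at EC100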
Target sequence (P49146 whole entry, looked up): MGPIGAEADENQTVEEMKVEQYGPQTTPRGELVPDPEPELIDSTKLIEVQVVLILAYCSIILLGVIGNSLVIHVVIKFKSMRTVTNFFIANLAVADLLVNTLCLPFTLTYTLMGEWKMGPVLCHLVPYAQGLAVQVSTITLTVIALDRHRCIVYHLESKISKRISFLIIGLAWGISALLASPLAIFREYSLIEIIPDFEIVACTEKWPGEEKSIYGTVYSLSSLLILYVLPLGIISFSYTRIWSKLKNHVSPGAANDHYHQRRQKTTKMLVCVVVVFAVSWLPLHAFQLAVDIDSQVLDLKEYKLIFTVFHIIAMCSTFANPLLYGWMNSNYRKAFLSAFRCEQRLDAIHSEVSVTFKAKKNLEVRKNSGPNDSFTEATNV
NPY Y1 blocker – antagonists of human neuropeptide Y receptor Y1 | P25929 | HEK293-CNG Y1 cells, membrane potential fluorescence; NPY at EC95, then isoproterenol | inhibition, % at 3.6 µM | 1% of 200,000 active | AID 1040;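 active means inhibition above the campaign mean inhibition of all tested compounds plus 3 SD, cut at about 20% in these data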
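Assay system: HEK293 cells with Y1 receptor plus CNG channel | Probe or stimulus: NPY (25 nM), isoproterenol (1 µM), Ro 20-1724 (25 µM) | Timing: Compound incubation 1 h at room temperature, readout 45 min post-stimulation | Measured by: Membrane-potential fluorescent dye readout | Benchmarks: High control isoproterenol alone, low control NPY with isoproterenol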
NPY-Y1 PAM-ag – potentiators or agonists of human neuropeptide Y receptor Y1; activation, % at 3.6 µM; AID 1304; 0.37% of 220,000 active; P25929; NPY-Y1 expressing cells, potentiator/agonist activation; in the data active means activation above about 33%, passing the limit was not always enough;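 further: cells stimulated with NPY at EC10 then isoproterenol at EC100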
NPY-Y2 antag – NPY-Y2 (human) receptor antagonism. P49146. NPY-Y2 expressing cells, antagonist mode. inhibition, % at 2.7 µM. 0.99% of 140,000 active. AID 793; in the data active means inhibition above about 17%
Of the large screens only hits and unclear results are named; the others gave an inactive call. Shown are actives, neighbours in structure and some others; about 2.3% of the full set was active somewhere.

COc1cc([N+](=O)[O-])ccc1NC(=O)CCCOc1cc(C)ccc1C	none
CC1CCN(c2nc(N3CCCCC3)nc(N3CCCCC3)n2)CC1	none (no result: NPY-Y2 antag)
c1ccc(-c2nc(-n3ccnc3)nc(-n3ccnc3)n2)cc1	none
COc1cccc(OCC(O)CN2CCC(CN3C(=O)c4cccc5cccc(c45)C3=O)CC2)c1 (configuration not stated)	NPY-Y2 PAM-ag 43, NPY-Y1 PAM-ag 52 (no result: NPY-Y2 antag)
CCCn1c(SCc2nc3ccccc3s2)n[nH]c1=O	Calpain2 inh 50.2 (no result: NPY-Y2 antag)
Cc1cccc(OCC(=O)Nc2cccc(-c3nnc(-c4ccccc4)o3)c2)c1C	none
Cc1ccc(NC2OC(CO)C(O)C2O)cc1[N+](=O)[O-] (configuration not stated)	Calpain2 inh 84.9
COc1ccc(N2C(=O)C(CC(N)=O)N(NC(=O)CCc3ccccc3)C2=O)cc1 (configuration not stated)	none (no result: NPY-Y2 antag)
COc1cccc(C2NC(=O)NC(C)=C2C(=O)Nc2ccc(C)cc2)c1 (configuration not stated)	none
CCOC(=O)c1c(C)n(C)c2cc(Br)c(O)c(O)c12	none (no result: NPY Y1 blocker, NPY-Y2 antag)
O=C1C2CC=CCC2C(=O)N1c1ccc(NCCc2cccc(F)c2)c([N+](=O)[O-])c1 (configuration not stated)	none
O=C(NCCCl)Nc1cccnc1Cl	none (no result: NPY-Y2 antag)
CCn1c(C)nc2cc(C(=O)N/N=C(\C)c3ccccc3O)ccc21	none (no result: NPY-Y2 antag)
COc1ccc(NC(=S)NCCc2c(C)[nH]c3ccc(OC)cc23)cc1	Calpain2 inh 61.6 (no result: NPY-Y2 antag)
Cc1ccc(C(=O)N(Cc2ccccc2)C(C)(C)C)cc1C	Calpain2 inh 50.0
Cc1cc(NC(=O)CSc2nnc(-c3ccncc3)n2N)ccc1Br	Calpain2 inh 137
C/C(=C\C(=O)c1ccc(Br)cc1)NCc1ccc2c(c1)OCO2	NPY Y1 blocker 20.8
COc1ccc(-c2nc(C#N)c(NCc3ccc(C)cc3)o2)cc1OC	NPY-Y2 antag 26.8
CC(C)OC(=O)CSc1nnc(COc2ccc([N+](=O)[O-])cc2)n1C	Calpain2 inh 51.7 (no result: NPY-Y2 antag)
O=[N+]([O-])c1ccc(Cl)c(S(=O)(=O)/N=C(/c2ccccc2)N2CCOCC2)c1	none (no result: NPY-Y2 antag)
Cc1ccc(NC(=O)CSc2nsc(SCC(=O)Nc3ccc(C)cc3C)c2C#N)c(C)c1	Calpain2 inh 51.1
COc1ccc(CC2(CO)CCN(Cc3ccncc3)CC2)cc1	none (no result: NPY-Y2 antag)
CCn1c(Cn2nnc(-c3ccccc3)n2)nnc1SCC(=O)Nc1ccc(C(C)=O)cc1	NPY-Y2 PAM-ag 47.4, NPY-Y1 PAM-ag 45.8
COc1cccc(NC(=O)CN(C)CC(=O)Nc2ccc(Cl)cc2[N+](=O)[O-])c1	Calpain2 inh 55.1 (no result: NPY-Y2 antag)
COc1ccc(-c2cc(C(F)F)n3ncc(C(=O)NCC4CCCO4)c3n2)cc1 (configuration not stated)	NPY Y1 blocker 29.0, NPY-Y2 antag 28.9
COC(=O)c1c(NC(=O)CN2CCN(Cc3ccc4c(c3)OCO4)CC2)sc(C)c1C	NPY Y1 blocker 47.9, NPY-Y2 antag 37.7
CC(C)c1[nH]nc2c1C(c1cccc(OC(=O)N3CCOCC3)c1)C(C#N)=C(N)O2 (configuration not stated)	NPY Y1 blocker 130.6, NPY-Y2 antag 20.4
O=[N+]([O-])c1ccccc1OCC(O)CNC1CCCC1 (configuration not stated)	NPY-Y2 PAM-ag 103.9, NPY-Y1 PAM-ag 112.3 (no result: NPY Y1 blocker, NPY-Y2 antag)
Cn1c(CSc2nc3ccccc3s2)n[nH]c1=S	none
Cc1ccc(NC(=O)C2(N(C(=O)Cn3nnnc3N)c3ccc(C)cc3)CCCCC2)cc1	NPY-Y2 PAM-ag 34.0, NPY-Y1 PAM-ag 40.6
NC(=S)N/N=C/c1coc2c(ccc3ccccc32)c1=O	Calpain2 inh 73
CC(C)c1ccc(/C=C/C2=NNC(=O)CC2)cc1	Calpain2 inh 92.0 (no result: NPY-Y2 antag)
O=C1c2cccc3cccc(c23)C(=O)N1CCN1CCN(C(=S)Nc2ccc(Cl)cc2)CC1	Calpain2 inh 54
c1ccc(CN2CCC(Nc3nc(-c4cccs4)nc4ccccc34)CC2)cc1	NPY Y1 blocker 21 (no result: NPY-Y2 antag)
C=CCN(CC=C)C(=O)C(=O)c1ccn(-c2c(C)csc2C(=O)OC)c1	none (no result: NPY-Y2 antag)
Cn1cccc1-c1nc2ccccc2[nH]1	none (no result: NPY Y1 blocker, NPY-Y2 antag)
COc1ccccc1CNc1nc2ccccc2n1CCN1CCCCC1	NPY Y1 blocker 22.6, NPY-Y2 antag 20.7
Cc1nc(/C=C/c2ccccc2)[nH]c(=O)c1-c1ccccc1	none
